Test results: ChEMBL document CHEMBL1629492 (Eur J Med Chem, 2010)

Columns and labels:
[1] = target: T1, Alpha-1D adrenergic receptor (Rattus norvegicus) (UniProt P23944); conditions: Wistar, Thoracic aorta
T1 sequence (whole entry): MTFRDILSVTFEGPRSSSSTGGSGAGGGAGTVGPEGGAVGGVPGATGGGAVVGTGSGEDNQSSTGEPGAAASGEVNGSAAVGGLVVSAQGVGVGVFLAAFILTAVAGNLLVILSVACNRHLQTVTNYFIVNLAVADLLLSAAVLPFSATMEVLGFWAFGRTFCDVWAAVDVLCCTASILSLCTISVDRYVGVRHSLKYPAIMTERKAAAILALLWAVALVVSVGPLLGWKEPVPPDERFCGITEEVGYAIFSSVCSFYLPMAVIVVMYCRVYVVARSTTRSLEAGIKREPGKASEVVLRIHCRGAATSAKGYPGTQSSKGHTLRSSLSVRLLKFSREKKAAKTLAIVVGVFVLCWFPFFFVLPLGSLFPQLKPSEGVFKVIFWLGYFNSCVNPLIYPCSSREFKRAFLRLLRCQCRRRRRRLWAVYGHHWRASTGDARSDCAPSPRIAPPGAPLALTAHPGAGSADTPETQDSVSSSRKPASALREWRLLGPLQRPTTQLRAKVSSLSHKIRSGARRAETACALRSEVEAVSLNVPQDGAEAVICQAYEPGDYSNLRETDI

[2] = target: T2, Alpha-1A adrenergic receptor (Rattus norvegicus) (UniProt P43140); assay: Antagonist activity at alpha1A adrenoceptor in Wistar rat vas deferens assessed as noradrenaline induced contractions after 30 mins; type: functional, tissue-based
T2 sequence (whole entry): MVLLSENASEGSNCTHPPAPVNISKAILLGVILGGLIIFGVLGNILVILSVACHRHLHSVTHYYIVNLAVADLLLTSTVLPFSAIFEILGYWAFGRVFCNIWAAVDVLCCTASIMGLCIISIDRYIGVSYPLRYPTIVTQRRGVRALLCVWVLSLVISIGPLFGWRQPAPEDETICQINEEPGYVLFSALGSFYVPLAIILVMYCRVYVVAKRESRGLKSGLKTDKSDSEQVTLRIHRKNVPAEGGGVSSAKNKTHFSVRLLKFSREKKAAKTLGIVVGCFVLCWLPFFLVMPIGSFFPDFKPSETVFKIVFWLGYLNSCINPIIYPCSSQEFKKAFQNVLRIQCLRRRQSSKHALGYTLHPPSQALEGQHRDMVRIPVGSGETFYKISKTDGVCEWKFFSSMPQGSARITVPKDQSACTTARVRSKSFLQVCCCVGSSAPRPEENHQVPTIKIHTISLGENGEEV
Summary of the method: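 Prostatic portions (2 cm) of vas deferens from male Wistar rats (275–300 g) were held under 0.35 g tension in Tyrode solution at 37 °C with cocaine present. Tissues were equilibrated 45 min, primed twice with noradrenaline, then given a cumulative isotonic noradrenaline curve.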

SMILES | pKb [1] | pKb [2]
COc1ccc(C[C@@H](C)NCCOc2ccccc2OCc2ccccc2)cc1S(N)(=O)=O | 9.2 | 9.66
COc1ccc(C[C@@H](C)NCCOc2ccccc2OC(C)C)cc1S(N)(=O)=O | – | 9.66
